Entries after “also recorded” stand apart in the source; their conditions may differ. Values belong to the compound of their own block, whether it stands above or below them.
What was measured:
HUVECs = test: Cytotoxicity assay; assay type: cell-based, human; details: normal primary cells
Summary of the method: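 Pooled-donor HUVECs were grown on collagen-1-coated flasks in M200 with gentamycin, amphotericin B and low-serum growth supplement at 37 °C and 5% CO2, used at passage 5 or lower. Cells were seeded at 9,000/well for 24 h, then given ten-fold serial dilutions of test compound for 48 h. Plates were TCA-fixed and stained with 0.4% SRB for 30 min. Absorbance was read at 540 nm, normalised to 630 nm. GI50 came from at least two replicates, averaged over at least three experiments.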

cathepsin L [1] = target: T1, cathepsin L (Homo sapiens, UniProt P07711); test: Cathepsin L reaction progress curves / reversibility; assay type: biochemical; details: separate experiments, Supplementary data
T1 sequence (P07711 114-288 limits assumed): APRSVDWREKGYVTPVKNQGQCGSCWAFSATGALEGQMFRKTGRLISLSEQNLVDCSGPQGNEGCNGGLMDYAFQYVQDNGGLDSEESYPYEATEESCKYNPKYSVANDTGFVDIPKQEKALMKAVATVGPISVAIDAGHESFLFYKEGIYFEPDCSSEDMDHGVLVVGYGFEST
T1 sequence (P07711 292-333 limits assumed): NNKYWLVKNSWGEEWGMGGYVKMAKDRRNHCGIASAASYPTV
Summary of the method: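 No pre-incubation. Test compound at final 10, 5, 1, 0.5, 0.1, 0.01 and 0.005 µM was mixed with Z-FR-AMC (final 10 µM), and the reaction was started by adding cathepsin L in assay buffer. AMC fluorescence (ex 355/em 460 nm) was read every 30 s for 50 min.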

[2] = tested on: MDA-MB-231 breast cancer cells; test: MDA-MB-231 cell migration assay; assay type: cell-based, human; details: 25 μM
Summary of the method: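 MDA-MB-231 cells (DMEM, 10% FBS, gentamycin) were trypsinised at 80% confluence and counted. Each insert (8 µm pores, no Matrigel) received 50,000 cells in DMEM with 2% DMSO and test compound at 25 or 10 µM; the lower chamber held DMEM with 10% FBS as chemoattractant. E-64 served as positive control. After 24 h at 37 °C and 5% CO2, migrated cells were methanol-fixed and Diff-stained. Values were normalised to 2% DMSO vehicle, in triplicate.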

C3H mammary carcinoma = test: Growth inhibition of C3H mammary carcinoma in CDF1 mice; assay type: in vivo; details: 20 mg/kg i.p., 5 daily treatments
human liver cathepsin L = human liver cathepsin L (Homo sapiens, UniProt P07711); test: Cathepsin L inhibition assay; assay type: biochemical; details: tested up to 10,000 nM
Sequence of human liver cathepsin L (P07711 114-288 limits assumed): as the sequence (P07711 114-288 limits assumed) above
Sequence of human liver cathepsin L (P07711 292-333 limits assumed): as the sequence (P07711 292-333 limits assumed) above

cathepsin L [3] = target: T1, cathepsin L; details: cited from earlier work
Human liver Cathepsin B = Human liver Cathepsin B (Homo sapiens, UniProt P07858); test: Cathepsin B inhibition assay; assay type: biochemical
Summary of the method: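 Human liver cathepsin B was pre-incubated with the test compound for 5 min at 37 °C, then Z-RR-AMC was added. Fluorescence (ex 355/em 460 nm) was read over 5 min at 37 °C. IC50 was fitted from triplicate experiments.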

[4] = E/Z isomerization in solution followed by 1H NMR; assay type: physicochemical; details: acetone, one week; isolated as Z isomer

SMILES: NC(=S)N/N=C(\c1ccc(F)cc1)c1cccc(C(=O)c2ccc(F)cc2)c1 [Compound 8, 1,3-Bis(4-fluorobenzoyl)benzene thiosemicarbazone]
cytotoxicity toward HUVECs (in words) (HUVECs): low cytotoxicity; also recorded: very low cytotoxicity

SMILES: NC(=S)N/N=C(\c1cccc(O)c1)c1cc(Br)cc(C(=O)c2cccc(O)c2)c1 [Compound 31, 1,3-Bis(3-hydroxybenzoyl)-5-bromobenzene thiosemicarbazone]
cytotoxicity toward HUVECs (in words) (HUVECs): very low cytotoxicity

SMILES: NC(=S)N/N=C(\c1ccccc1)c1cccc(C(=O)c2ccccc2)c1 [Compound 1, 3-Benzoylbenzophenone thiosemicarbazone]
reversibility of cathepsin L inhibition (cathepsin L [1]): slowly reversible
increase in inhibition of migration compared with positive control E-64 [2]: greater than 2 fold
tumor growth delay (in words) (C3H mammary carcinoma; C3H mammary carcinoma in CDF1 mice): showed efficacy in tumor growth delay; also recorded: modest, statistically relevant efficacy in tumor growth delay; also recorded: delayed growth in vivo
tolerability in mouse model (C3H mammary carcinoma; CDF1 mice bearing C3H mammary carcinoma): well-tolerated
cytotoxicity toward HUVECs (in words) (HUVECs): low cytotoxicity; also recorded: very low cytotoxicity

activity against cathepsin L (in words) (human liver cathepsin L): inactive
SMILES: CC(C)Oc1ccc(C(=O)c2cccc(/C(=N/NC(N)=S)c3ccc(OC(C)C)cc3)c2)cc1 [Compound 14, 1,3-Bis(4-isopropoxybenzoyl)benzene thiosemicarbazone]

SMILES: NC(=S)NN=C(c1cccc(O)c1)c1cccc(Br)c1 [X, (3-bromo-3′-hydroxybenzophenone) thiosemicarbazone]
kinetic analysis of cathepsin L inhibition (cathepsin L [3]): time-dependent and slowly reversible

activity against cathepsin L (in words) (human liver cathepsin L): no activity
activity against cathepsin B (in words) (Human liver Cathepsin B): inactive
SMILES: NC(=S)N/N=C(\c1ccc(Br)cc1)c1cccc(/C(=N/NC(N)=S)c2ccc(Br)cc2)c1 [Compound 10, 1,3-Bis(4-bromobenzoyl)benzene bis-thiosemicarbazone]

reversibility of cathepsin L inhibition (cathepsin L [1]): slowly reversible
isomerization on standing in solution [4]: did not isomerize
SMILES: NC(=S)N/N=C(\c1cc(Br)cc(C(=O)c2ccccc2F)c1)c1ccccc1F [Compound 32, 1,3-Bis(2-fluorobenzoyl)-5-bromobenzene thiosemicarbazone]
cytotoxicity toward HUVECs (in words) (HUVECs): low cytotoxicity; also recorded: very low cytotoxicity

Reference: paper PMC4824049 (Bioorganic & medicinal chemistry, 2015)
